# Results gathered from unrelated publications.
# Oprm1: Mu-type opioid receptor (Oprm1, Rattus norvegicus, UniProt P33535)
# PI4KA: Phosphatidylinositol 4-kinase alpha (PI4KA, Homo sapiens, UniProt P42356)
Structure (SMILES),target,assay,setting,measurement,value
COc1ncccc1-c1cnn2ccc(N3CCN(C(=O)OC(C)C)CC3)nc12,"Mitogen-activated protein kinase kinase kinase 19 (MAP3K19, Homo sapiens, UniProt Q56UN5)","binding, competition with immobilised ligand",1 µM,remaining binding,100%
Nc1ncc(-c2nc(N3CCOCC3)nc(N3CCOCC3)n2)c(C(F)F)n1,"Mast/stem cell growth factor receptor Kit (KIT, Homo sapiens, UniProt P10721, V559D)","binding, competition with immobilised ligand",10 µM,remaining binding,18%
Cc1nn(C)cc1-c1nc2c(N3CCN(Cc4ccc(Cl)cc4)CC3)c(Cl)cnc2[nH]1,"Atypical kinase COQ8A, mitochondrial (COQ8A, Homo sapiens, UniProt Q8NI60)","binding, competition with immobilised ligand",1 µM,remaining binding,80%
C[C@@H](O)[C@@H]1CN([C@H](Cc2ccc3ccccc3c2)CN2CCC[C@H]2CN2CCNC[C@@H]2Cc2ccc3ccccc3c2)CCN1CCC12CC3CC(CC(C3)C1)C2,Oprm1,"ligand displacement, radioligand","0.5 µM, 1 h, pH 7.5, cell membranes",remaining binding,107%
Cn1cc(-c2cc(F)cc(N3CCn4c(cc5c4CCCC5)C3=O)c2CO)cc(Nc2ccc(N3CCN(C4COC4)CC3)cn2)c1=O,PI4KA,"enzyme activity, inhibitor",0.1 µM,inhibition,6%
CC[C@@H](C)[C@@H]1CN([C@@H](CC2CCCCC2)CN2CCC[C@H]2CN2CCNC[C@@H]2CO)CCN1CCc1ccc(Cl)c(Cl)c1,Oprm1,"ligand displacement, radioligand","0.5 µM, 1 h, pH 7.5, cell membranes",remaining binding,97.8%
CCN(CC)CCCC[C@H](NC(=O)[C@H](CC(C)C)NC(=O)[C@H](C)NC(=O)[C@H](Cc1ccccc1)NC(=O)c1ccc(C(C)(C)C)cc1)C(=O)N[C@@H](CO)C(=O)OC,"5-hydroxytryptamine receptor 5A (HTR5A, Homo sapiens, UniProt P47898)","ligand displacement, radioligand",10 µM,remaining binding,93.1%
CCCC[C@H]1CNCCN1C[C@@H]1CCCN1C[C@@H](Cc1ccc2ccccc2c1)N1CCN(CCC23CC4CC(CC(C4)C2)C3)[C@H]([C@@H](C)O)C1,Oprm1,"ligand displacement, radioligand","0.5 µM, 1 h, pH 7.5, cell membranes",remaining binding,102%
Cn1cc(-c2cccc(N3CCc4c(sc5c4CC(C)(C)C5)C3=O)c2CO)cc(Nc2ccncn2)c1=O,PI4KA,"enzyme activity, inhibitor",1 µM,inhibition,-5%
C#Cc1n[nH]c2c(-c3cn(C(C)c4ccccn4)c(=O)[nH]c3=O)cc(F)cc12 (stereo not drawn),"Myosin light chain kinase, smooth muscle (MYLK, Homo sapiens, UniProt Q15746)","enzyme activity, inhibitor",1 µM,inhibition,4%
C[C@@H](O)[C@@H]1CN([C@H](Cc2ccc3ccccc3c2)CN2CCC[C@H]2CN2CCNC[C@@H]2Cc2ccc3ccccc3c2)CCN1CCc1ccc(Cl)c(Cl)c1,Oprm1,"ligand displacement, radioligand","0.5 µM, 1 h, pH 7.5, cell membranes",remaining binding,109%
CC(C)(C)c1nc(-c2cccc(NS(=O)(=O)c3c(F)cccc3F)c2F)c(-c2ccnc(N)n2)s1,"Tau-tubulin kinase 1 (TTBK1, Homo sapiens, UniProt Q5TCY1)","enzyme activity, inhibitor, radiometric",1 µM,remaining activity,89%
